Data as given in ChEMBL document CHEMBL1955815, “The synthesis of ethacrynic acid thiazole derivatives as glutathione S-transferase pi inhibitors” (2012).

Tested on: HL-60
Test: Growth inhibition of human HL60 cells after 72 hrs by trypan blue staining
Type: functional
Settings: HL-60, 72 h
Outline: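 HL-60 cells kept in RPMI-1640 with 10% heat-inactivated FBS, penicillin/streptomycin and L-glutamine at 37 °C, 5% CO2. Seeded at 4×10^4/mL in 24-well plates and exposed to a range of concentrations for 72 h. Trypan blue-positive and -negative cells were both counted. Inhibition = (1−Nt/Nc)×100%, and GI50 is the concentration giving half-maximal growth inhibition versus untreated cells.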

| GI50 [nM] | Structure (SMILES) |
| --- | --- |
| 3600 | C=C(CC)C(=O)c1ccc(OCc2nc(-c3ccc([N+](=O)[O-])cc3)cs2)c(C)c1C |
| 3400 | C=C(C)C(=O)c1ccc(OCc2nc(-c3ccccc3)cs2)c(C)c1C |
| 5100 | C=C(C)C(=O)c1ccc(OCc2nc(-c3ccc([N+](=O)[O-])cc3)cs2)c(C)c1C |
| 1500 | C=C(CC)C(=O)c1ccc(OCc2nc(-c3ccc(C(F)(F)F)cc3)cs2)c(C)c1C |
| 3600 | C=C(CC)C(=O)c1ccc(OCc2nc(-c3ccc4ccccc4c3)cs2)c(Cl)c1Cl |
| 2300 | C=C(C)C(=O)c1ccc(OCc2nc(-c3ccc4ccccc4c3)cs2)c(C)c1C |
| 900 | C=C(CC)C(=O)c1ccc(OCc2nc(-c3ccc4ccccc4c3)cs2)cc1Cl |
| 2000 | C=C(CC)C(=O)c1ccc(OCc2nc(-c3ccc4ccccc4c3)cs2)c(C)c1C |
| 2900 | C=C(C)C(=O)c1ccc(OCc2nc(-c3ccc4ccccc4c3)cs2)cc1Cl |

Second part, the compound before the results:

| Structure (SMILES) | GI50 [nM] |
| --- | --- |
| C=C(C)C(=O)c1ccc(OCc2nc(-c3ccc([N+](=O)[O-])cc3)cs2)cc1Cl | 5900 |
| C=C(CC)C(=O)c1ccc(OCc2nc(-c3ccc(C(F)(F)F)cc3)cs2)cc1Cl | 2000 |
| C=C(C)C(=O)c1ccc(OCc2nc(-c3ccccc3)cs2)cc1C | 4700 |
| C=C(C)C(=O)c1ccc(OCc2nc(-c3ccccc3)cs2)cc1Cl | 6400 |
| C=C(CC)C(=O)c1ccc(OCc2nc(-c3ccc(C(F)(F)F)cc3)cs2)c(Cl)c1Cl | 1600 |
| C=C(CC)C(=O)c1ccc(OCc2nc(-c3ccc([N+](=O)[O-])cc3)cs2)cc1Cl | 800 |
| C=C(C)C(=O)c1ccc(OCc2nc(-c3ccc(C(F)(F)F)cc3)cs2)cc1Cl | 1400 |
| C=C(CC)C(=O)c1ccc(OCC(=O)O)c(Cl)c1Cl [ETHACRYNIC ACID] | 44200 |
| C=C(CC)C(=O)c1ccc(OCc2nc(-c3ccc([N+](=O)[O-])cc3)cs2)c(Cl)c1Cl | 1000 |
| C=C(C)C(=O)c1ccc(OCc2nc(-c3ccc(C(F)(F)F)cc3)cs2)c(C)c1C | 3100 |
